From paper PMC10099993 (Clinical Pharmacology in Drug Development, 2022)
Where “and” joins values, the source holds several entries; their conditions need not be identical. Equal values may be shown once. Read-outs that look alike come from different tables or passages of the source.

Key:
[1] = Mass balance study, single oral dose of [14C]-pexidartinib 400 mg; type: in vivo, human; conditions: for Percent of Radioactive Dose, feces: pooled feces
Procedure, shortened: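 Eight healthy men, 19–55 y, BMI 19–32 kg/m2. Single oral 400 mg (150 μCi) 14C suspension with ~50 mL water after ≥8 h fast, fasting ≥4 h after dosing. Confined ≥168 h; urine and feces collected up to 240 h. Total radioactivity by scintillation counting. Parent in plasma by validated LC-MS/MS. Radio-LC-MS profiling of metabolites. Noncompartmental PK.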

[2] = following oral administration; background statement, no reference given; cited from earlier work
[3] = test system: CYP2C9; conditions: previous pharmacokinetic analyses ref 4; cited from earlier work
[4] = type: in vivo, human; conditions: for half-life / Cmax: human, plasma; for half-life: oral; for Cmax: po; for dose-normalized AUCinf, geometric LS mean / dose-normalized AUClast, geometric LS mean / dose-normalized Cmax, geometric LS mean: ANOVA
Procedure, shortened: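 Healthy adults of both sexes, 18–60 y, BMI 18–30 kg/m2. Randomized three-period crossover (sequences ABC/BCA/CAB), with a single fasted oral dose and 240 mL water on day 1 of each period and a 10-day washout. Plasma sampled 0.5–144 h postdose and analysed by validated LC-MS/MS. Noncompartmental PK. Mixed-effects ANOVA on dose-normalized ln Cmax/AUC versus the 400 mg reference. Power model: 90% CI of slope against the 80–120% interval.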

[5] = target: rCYP3A5 (Homo sapiens, UniProt P20815); assay: In vitro metabolic enzyme identification, recombinant human CYP incubation; type: in vitro ADME; conditions: 1 μM pexidartinib, NADPH, 37°C, 30 minutes
rCYP3A5, sequence (P20815 whole entry): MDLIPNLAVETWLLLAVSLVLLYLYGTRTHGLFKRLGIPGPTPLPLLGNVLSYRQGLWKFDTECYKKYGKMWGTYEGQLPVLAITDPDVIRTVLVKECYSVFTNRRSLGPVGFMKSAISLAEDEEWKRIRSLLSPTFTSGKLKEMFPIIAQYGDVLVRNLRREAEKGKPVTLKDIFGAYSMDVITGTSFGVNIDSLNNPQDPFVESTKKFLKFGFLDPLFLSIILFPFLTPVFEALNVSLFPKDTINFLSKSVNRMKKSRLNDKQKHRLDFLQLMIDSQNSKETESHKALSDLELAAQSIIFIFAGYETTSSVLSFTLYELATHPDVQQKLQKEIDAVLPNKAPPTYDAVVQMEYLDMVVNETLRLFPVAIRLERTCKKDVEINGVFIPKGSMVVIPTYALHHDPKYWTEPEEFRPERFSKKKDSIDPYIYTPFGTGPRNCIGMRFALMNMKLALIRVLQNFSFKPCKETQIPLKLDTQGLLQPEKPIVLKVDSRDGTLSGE
Procedure, shortened: (§1)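 1 μM test compound incubated with a panel of recombinant human CYPs (1A2, 2B6, 2C8, 2C9, 2C19, 2D6, 3A4, 3A5) plus NADPH at 37°C for 30 minutes. Parent loss measured by LC-MS/MS.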

[6] = test system: cytochrome P450 (CYP) 3A; conditions: previous pharmacokinetic analyses ref 4; cited from earlier work
[7] = target: rCYP3A4 (Homo sapiens, UniProt P08684); assay: In vitro metabolic enzyme identification, recombinant human CYP incubation; type: in vitro ADME; conditions: 1 μM pexidartinib, NADPH, 37°C, 30 minutes
rCYP3A4, sequence (P08684 whole entry): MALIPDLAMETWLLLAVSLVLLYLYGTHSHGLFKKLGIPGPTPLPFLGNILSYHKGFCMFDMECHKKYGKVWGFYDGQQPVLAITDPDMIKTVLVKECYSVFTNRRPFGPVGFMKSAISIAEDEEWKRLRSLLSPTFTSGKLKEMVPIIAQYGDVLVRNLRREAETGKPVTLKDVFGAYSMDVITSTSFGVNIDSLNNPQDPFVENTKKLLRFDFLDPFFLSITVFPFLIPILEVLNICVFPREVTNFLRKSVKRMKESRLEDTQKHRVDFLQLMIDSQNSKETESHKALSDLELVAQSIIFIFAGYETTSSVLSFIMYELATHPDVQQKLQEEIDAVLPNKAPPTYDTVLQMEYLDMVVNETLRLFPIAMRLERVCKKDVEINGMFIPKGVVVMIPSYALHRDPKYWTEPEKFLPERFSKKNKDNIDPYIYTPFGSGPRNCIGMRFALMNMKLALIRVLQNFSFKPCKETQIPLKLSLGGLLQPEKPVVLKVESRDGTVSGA
Procedure, shortened: as §1

[8] = male, human, plasma, po, 400 mg
[9] = single oral [14C]-pexidartinib 400 mg
[10] = single oral [14C]-pexidartinib 400 mg, N = 8, median (range)
[11] = across all three dose levels, 90%CI
[12] = dose-proportionality study, 18 subjects
[13] = pexidartinib 200 mg vs 400 mg (400 mg reference)
[14] = pexidartinib 400 mg vs 600 mg (400 mg reference)

FC(F)(F)c1ccc(CNc2ccc(Cc3c[nH]c4ncc(Cl)cc34)cn2)cn1 [Pexidartinib]
time of peak pexidartinib and total radioactivity ([1]; after the oral dose, pexidartinib and total radioactivity together): 1.75 to 2.0 h
severity of TEAEs ([1]; all events, mass balance study): mild (grade 1)
oral bioavailability ([1]; inferred from 44% of dose excreted unchanged in feces): moderate
Cmax [1, 8]: 2.92 µg/mL
Tmax [1, 8]: 1.75 h
half-life [1, 8]: 28.7 h
AUC(0-t) ([1]; male, human, plasma, po, 400 mg, AUClast, pexidartinib in plasma, single oral [14C]-pexidartinib 400 mg, N = 8, mean (CV%)): 60.4 µg·h/mL
TEAE deemed by the investigator to be related to pexidartinib treatment ([1]; mass balance study): Diarrhea
TEAE leading to death, serious adverse event, or discontinuation ([1]; mass balance study, 8 subjects): No subject
number of TEAEs ([1]; mass balance study, 8 subjects): four
administered radioactivity recovered in the feces ([1]; over 240 hours, single oral [14C]-pexidartinib 400 mg): 64.8%
administered radioactivity recovered in the urine ([1]; over 240 hours, single oral [14C]-pexidartinib 400 mg, listed as [^14C]‐pexidartinib): 27.4%
administered radioactivity recovered in the urine ([1]; over 240 hours, single oral [14C]-pexidartinib 400 mg, listed as pexidartinib): > 20%
share of total radioactivity in the plasma ([1]; plasma, single oral [14C]-pexidartinib 400 mg): 34.9%
Percent of Radioactive Dose, feces [1, 9]: 44%
Percent of Radioactive Dose, feces ([1]; single oral [14C]-pexidartinib 400 mg, listed as pexidartinib): 44.0%
Percent of Radioactive Dose, urine ([1]; pooled urine, single oral [14C]-pexidartinib 400 mg): no detectable
AUC0-24 of total plasma radioactivity relative to plasma pexidartinib [1, 9]: approximately 2 fold
AUClast of total radioactivity in plasma relative to pexidartinib in plasma [1, 9]: 3 fold
Cmax of total plasma radioactivity relative to plasma pexidartinib [1, 9]: approximately 2 fold
Tmax, total radioactivity in plasma [1, 10]: 2.0 (1.5, 3.0) h
Tmax, total radioactivity in whole blood [1, 10]: 2.0 (1.5, 3.0) h
time of maximum plasma concentrations [2]: approximately 2.5 hours
effect on CYP2C9 [3]: weak inhibitor
dose proportionality by power model ([4]; 200-600 mg, 90%CIs overlapped the 0.80-1.20 acceptance interval): inconclusive
slope estimate for AUClast versus dose (power model) [4, 11]: 0.85 (90%CI 0.77, 0.92)
slope estimate for Cmax versus dose (power model) [4, 11]: 0.83 (90%CI 0.74, 0.91) and 0.83 (90%CI, 0.74, 0.91)
severity of TEAEs ([4]; all TEAEs, dose-proportionality study): grade 1
TEAE leading to death, serious adverse event, or discontinuation [4, 12]: No subject
subjects who experienced TEAEs [4, 12]: four
half-life [4]: 24.8 to 26.7 h
half-life ([4]; 600 mg): 24.8 h
Cmax ([4]; 200 mg): 2.49 µg/mL
Cmax ([4]; 400 mg): 4.66 µg/mL
Cmax ([4]; 600 mg): 6.03 µg/mL
dose-normalized AUCinf, geometric LS mean ratio (90%CI) [4, 13]: 101.3 (93.5, 109.7) %
dose-normalized AUClast, geometric LS mean ratio (90%CI) [4, 13]: 101.3 (93.5, 109.8) %
dose-normalized Cmax, geometric LS mean ratio (90%CI) [4, 13]: 105.9 (96.8, 115.8) %
dose-normalized AUCinf, geometric LS mean ([4]; pexidartinib 200 mg, n = 18): 209.4 ng·h/mL/mg
dose-normalized AUClast, geometric LS mean ([4]; pexidartinib 200 mg, n = 18): 204.1 ng·h/mL/mg
dose-normalized Cmax, geometric LS mean ([4]; pexidartinib 200 mg, n = 18): 11.7 ng/mL • mg
t1/2, pexidartinib in plasma ([4]; pexidartinib 200 mg, n = 18, mean (SD)): 25.5 (5.2) h
dose-normalized AUCinf, geometric LS mean ratio (90%CI) [4, 14]: 83.7 (77.3, 90.7) %
dose-normalized AUClast, geometric LS mean ratio (90%CI) [4, 14]: 84.1 (77.6, 91.2) %
dose-normalized Cmax, geometric LS mean ratio (90%CI) [4, 14]: 86.3 (79.0, 94.4) %
dose-normalized AUCinf, geometric LS mean ([4]; pexidartinib 400 mg, n = 18): 206.8 ng·h/mL/mg
dose-normalized AUClast, geometric LS mean ([4]; pexidartinib 400 mg, n = 18): 201.4 ng·h/mL/mg
dose-normalized Cmax, geometric LS mean ([4]; pexidartinib 400 mg, n = 18): 11.0 ng/mL • mg
dose-normalized AUCinf, geometric LS mean ([4]; pexidartinib 600 mg, n = 18): 173.2 ng·h/mL/mg
dose-normalized AUClast, geometric LS mean ([4]; pexidartinib 600 mg, n = 18): 169.4 ng·h/mL/mg
dose-normalized Cmax, geometric LS mean ([4]; pexidartinib 600 mg, n = 18): 9.5 ng/mL • mg
substrate loss [5]: 100 % loss
effect on CYP3A [6]: moderate inducer
substrate loss [7]: 100 % loss
